Measurements published in ChEMBL document CHEMBL1149771, “Antimicrobial studies of 2,4-dichloro-5-fluorophenyl containing oxadiazoles” (2008).
≈ marks a conversion by molar mass, not a printed value.

Tests used:
Type in all cases: functional
Candida albicans [1] = assay: Antifungal activity against Candida albicans at 35 degC after 48 hrs by broth dilution method
Method in brief: (§1)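 Fungal MIC by broth dilution. Two-fold serial dilutions of compound in nutrient broth were inoculated with about 1.6 × 10⁴–6 × 10⁴ c.f.u./ml. Incubation was 48 h at 35 °C. MIC was the lowest concentration arresting fungal growth.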

Aspergillus fumigatus [2] = assay: Antifungal activity against Aspergillus fumigatus at 35 degC after 48 hrs
Method in brief: (§2)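 Fungicidal endpoint (MFC). 0.1 ml from each broth-dilution tube was spread on agar plates and c.f.u. counted after 48 h at 35 °C. MFC was the lowest concentration killing 99.9% of the inoculum.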

Talaromyces marneffei [3] = assay: Antifungal activity against Penicillium marneffei at 35 degC after 48 hrs by broth dilution method; method in brief: as §1
Aspergillus fumigatus [4] = assay: Antifungal activity against Aspergillus fumigatus at 35 degC after 48 hrs by broth dilution method; method in brief: as §1
Talaromyces marneffei [5] = assay: Antifungal activity against Penicillium marneffei at 35 degC after 48 hrs; method in brief: as §2
Escherichia coli [6] = assay: Antibacterial activity against Escherichia coli ATCC 25922 at 37 degC after 24 hrs by disc diffusion method
Method in brief: (§3)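 Disc diffusion on nutrient agar. Plates were spread with 1–2 × […] c.f.u./ml inoculum (0.5 McFarland). Sterile 6.25 mm filter-paper discs were soaked in a known concentration of compound and placed on the agar. Plates were inverted and incubated 24 h at 37 °C. Inhibition zones (mm) were read against solvent and growth controls, with ciprofloxacin as reference.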

Candida albicans [7] = assay: Antifungal activity against Candida albicans at 37 degC after 3 to 4 days by agar dilution method; details: for Activity: in the assay text read “agar diffusion method” for “agar dilution method”
Method in brief: (§4)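 Agar well diffusion for fungi, compounds in DMSO. Sabouraud agar was adjusted to pH 5.7 and lawned with a saline spore suspension (a loopful in 3 ml). Plates were dried 1 h at 37 °C, then wells were punched. Incubation was 3–4 days at 37 °C, with controls in triplicate. Inhibition zones were measured against controls, with griseofulvin as standard.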

Pseudomonas aeruginosa [8] = assay: Antibacterial activity against Pseudomonas aeruginosa ATCC 27853 at 37 degC after 24 hrs by broth dilution method; details: ATCC 27853, 24 h
Method in brief: (§5)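 Broth dilution MIC. Nutrient broth held two-fold serial dilutions of compound and was inoculated with about 5 × 10⁵ c.f.u. of actively dividing bacteria. Cultures ran 24 h at 37 °C, with growth checked visually and spectrophotometrically. MIC was the lowest concentration arresting growth. Ciprofloxacin was the standard.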

Pseudomonas aeruginosa [9] = assay: Antibacterial activity against Pseudomonas aeruginosa ATCC 27853 at 35 degC after 18 to 24 hrs
Method in brief: (§6)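 Bactericidal endpoint (MBC) taken from the broth-dilution MIC tubes. 0.1 ml from each tube was spread on agar plates and c.f.u. counted after 18–24 h. MBC was the lowest concentration completely killing the bacteria.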

Klebsiella pneumoniae [10] = assay: Antibacterial activity against Klebsiella pneumoniae ATCC 25922 at 35 degC after 18 to 24 hrs; details: recultured, in the assay text read “Klebsiella pneumoniae (recultured)” for “Klebsiella pneumoniae ATCC 25922”; method in brief: as §6
[11] = system: Trichophyton mentagrophytes; assay: Antifungal activity against Trichophyton mentagrophytes at 35 degC after 48 hrs by broth dilution method; method in brief: as §1
[12] = system: Trichophyton mentagrophytes; assay: Antifungal activity against Trichophyton mentagrophytes at 37 degC after 3 to 4 days by agar dilution method; details: in the assay text read “agar diffusion method” for “agar dilution method”; method in brief: as §4
[13] = system: Trichophyton mentagrophytes; assay: Antifungal activity against Trichophyton mentagrophytes at 35 degC after 48 hrs; method in brief: as §2
Escherichia coli [14] = assay: Antibacterial activity against Escherichia coli ATCC 25922 at 35 degC after 18 to 24 hrs; method in brief: as §6
Klebsiella pneumoniae [15] = assay: Antibacterial activity against Klebsiella pneumoniae ATCC 25922 at 37 degC after 24 hrs by disc diffusion method; method in brief: as §3
Staphylococcus aureus [16] = assay: Antibacterial activity against Staphylococcus aureus ATCC 25923 at 37 degC after 24 hrs by disc diffusion method; method in brief: as §3
Staphylococcus aureus [17] = assay: Antibacterial activity against Staphylococcus aureus ATCC 25923 at 35 degC after 18 to 24 hrs; method in brief: as §6
Talaromyces marneffei [18] = assay: Antifungal activity against Penicillium marneffei at 37 degC after 3 to 4 days by agar […] method; method in brief: as §4
Aspergillus fumigatus [19] = assay: Antifungal activity against Aspergillus fumigatus at 37 degC after 3 to 4 days by agar […] method; method in brief: as §4
Staphylococcus aureus [20] = assay: Antibacterial activity against Staphylococcus aureus ATCC 25923 at 37 degC after 24 hrs by broth dilution method; details: ATCC 25923, 24 h; method in brief: as §5
Klebsiella pneumoniae [21] = assay: Antibacterial activity against Klebsiella pneumoniae ATCC 25922 at 37 degC after 24 hrs by broth dilution method; details: recultured, in the assay text read “Klebsiella pneumoniae (recultured)” for “Klebsiella pneumoniae ATCC 25922”; method in brief: as §5
Pseudomonas aeruginosa [22] = assay: Antibacterial activity against Pseudomonas aeruginosa ATCC 27853 at 37 degC after 24 hrs by disc diffusion method; method in brief: as §3
Candida albicans [23] = assay: Antifungal activity against Candida albicans at 35 degC after 48 hrs; method in brief: as §2
Escherichia coli [24] = assay: Antibacterial activity against Escherichia coli ATCC 25922 at 37 degC after 24 hrs by broth dilution method; details: ATCC 25922, 24 h; method in brief: as §5

| SMILES | MIC (Candida albicans [1]) [µg/mL] | MFC (Aspergillus fumigatus [2]) [µg/mL] | MIC (Talaromyces marneffei [3]) [µg/mL] | MIC (Aspergillus fumigatus [4]) [µg/mL] | MFC (Talaromyces marneffei [5]) [µg/mL] | inhibition zone (IZ) (Escherichia coli [6]) [mm] | inhibition zone (IZ) (Candida albicans [7]) [mm] | MIC (Pseudomonas aeruginosa [8]) [µg/mL] | MBC (Pseudomonas aeruginosa [9]) [µg/mL] | MBC (Klebsiella pneumoniae [10]) [µg/mL] | MIC [11] [µg/mL] | MFC [13] [µg/mL] | MBC (Escherichia coli [14]) [µg/mL] | inhibition zone (IZ) (Klebsiella pneumoniae [15]) [mm] | inhibition zone (IZ) (Staphylococcus aureus [16]) [mm] | MBC (Staphylococcus aureus [17]) [µg/mL] | MIC (Staphylococcus aureus [20]) [µg/mL] | MIC (Klebsiella pneumoniae [21]) [µg/mL] | MFC (Candida albicans [23]) [µg/mL] | MIC (Escherichia coli [24]) [µg/mL] | further results |
| --- | --- | --- | --- | --- | --- | --- | --- | --- | --- | --- | --- | --- | --- | --- | --- | --- | --- | --- | --- | --- | --- |
| Fc1cc(-c2nnc(COc3ccccc3Cl)o2)c(Cl)cc1Cl | 25 (≈ 66.9 µM) | 12.5 (≈ 33.5 µM) | > 100 | 6.25 (≈ 16.7 µM) | > 100 | 18 | 10 | 12.5 (≈ 33.5 µM) | 25 (≈ 66.9 µM) | 50 (≈ 134 µM) | 12.5 (≈ 33.5 µM) | 50 (≈ 134 µM) | 12.5 (≈ 33.5 µM) | 12 | 15 | 50 (≈ 134 µM) | 12.5 (≈ 33.5 µM) | 25 (≈ 66.9 µM) | 50 (≈ 134 µM) | 6.25 (≈ 16.7 µM) | inhibition zone (IZ) [12]: 12 mm; Activity (Talaromyces marneffei [18]): >100 µg/mL; inhibition zone (IZ) (Aspergillus fumigatus [19]): 19 mm; inhibition zone (IZ) (Pseudomonas aeruginosa [22]): 15 mm |
| Cc1cc(Cl)ccc1OCc1nnc(-c2cc(F)c(Cl)cc2Cl)o1 | 6.25 (≈ 16.1 µM) | 6.25 (≈ 16.1 µM) | 6.25 (≈ 16.1 µM) | 6.25 (≈ 16.1 µM) | 6.25 (≈ 16.1 µM) | 24 | 28 | 6.25 (≈ 16.1 µM) | 6.25 (≈ 16.1 µM) | 6.25 (≈ 16.1 µM) | 6.25 (≈ 16.1 µM) | 25 (≈ 64.5 µM) | 12.5 (≈ 32.2 µM) | 19 | 20 | 6.25 (≈ 16.1 µM) | 6.25 (≈ 16.1 µM) | 6.25 (≈ 16.1 µM) | 6.25 (≈ 16.1 µM) | 6.25 (≈ 16.1 µM) | inhibition zone (IZ) [12]: 22 mm; inhibition zone (IZ) (Talaromyces marneffei [18]): 19 mm; inhibition zone (IZ) (Aspergillus fumigatus [19]): 25 mm; inhibition zone (IZ) (Pseudomonas aeruginosa [22]): 29 mm |
| Cc1cc(OCc2nnc(-c3cc(F)c(Cl)cc3Cl)o2)ccc1Cl | > 100 | 50 (≈ 129 µM) | 25 (≈ 64.5 µM) | 25 (≈ 64.5 µM) | 50 (≈ 129 µM) | 15 | – | > 100 | > 100 | > 100 | > 100 | > 100 | 100 (≈ 258 µM) | 12 | 10 | 50 (≈ 129 µM) | 25 (≈ 64.5 µM) | > 100 | > 100 | 12.5 (≈ 32.2 µM) | Activity (Candida albicans [7]): >100 µg/mL; Activity [12]: >100 µg/mL; inhibition zone (IZ) (Talaromyces marneffei [18]): 10 mm; inhibition zone (IZ) (Aspergillus fumigatus [19]): 8 mm; Activity (Pseudomonas aeruginosa [22]): >100 µg/mL |
| Cc1ccc(OCc2nnc(-c3cc(-c4cc(F)c(Cl)cc4Cl)nc4ccccc34)o2)cc1 | > 100 | > 100 | 12.5 (≈ 26 µM) | > 100 | 25 (≈ 52 µM) | 10 | – | 25 (≈ 52 µM) | 50 (≈ 104 µM) | 25 (≈ 52 µM) | 6.25 (≈ 13 µM) | 6.25 (≈ 13 µM) | 50 (≈ 104 µM) | 15 | 15 | 100 (≈ 208 µM) | 12.5 (≈ 26 µM) | 12.5 (≈ 26 µM) | > 100 | 25 (≈ 52 µM) | Activity (Candida albicans [7]): >100 µg/mL; inhibition zone (IZ) [12]: 17 mm; inhibition zone (IZ) (Talaromyces marneffei [18]): 15 mm; Activity (Aspergillus fumigatus [19]): >100 µg/mL; inhibition zone (IZ) (Pseudomonas aeruginosa [22]): 8 mm |
| Cc1ccccc1OCc1nnc(-c2cc(F)c(Cl)cc2Cl)o1 | 12.5 (≈ 35.4 µM) | 100 (≈ 283 µM) | 25 (≈ 70.8 µM) | 25 (≈ 70.8 µM) | 100 (≈ 283 µM) | 27 | 15 | 6.25 (≈ 17.7 µM) | 6.25 (≈ 17.7 µM) | 50 (≈ 142 µM) | > 100 | > 100 | 25 (≈ 70.8 µM) | 16 | 19 | 25 (≈ 70.8 µM) | 6.25 (≈ 17.7 µM) | 12.5 (≈ 35.4 µM) | 25 (≈ 70.8 µM) | 6.25 (≈ 17.7 µM) | Activity [12]: >100 µg/mL; inhibition zone (IZ) (Talaromyces marneffei [18]): 8 mm; inhibition zone (IZ) (Aspergillus fumigatus [19]): 10 mm; inhibition zone (IZ) (Pseudomonas aeruginosa [22]): 28 mm |
| Cc1ccccc1OCc1nnc(-c2cc(-c3cc(F)c(Cl)cc3Cl)nc3ccccc23)o1 | 6.25 (≈ 13 µM) | > 100 | > 100 | > 100 | > 100 | 12 | 25 | > 100 | > 100 | > 100 | 6.25 (≈ 13 µM) | 12.5 (≈ 26 µM) | 25 (≈ 52 µM) | – | 12 | 25 (≈ 52 µM) | 12.5 (≈ 26 µM) | > 100 | 25 (≈ 52 µM) | 12.5 (≈ 26 µM) | inhibition zone (IZ) [12]: 18 mm; Activity (Klebsiella pneumoniae [15]): >100 µg/mL; Activity (Talaromyces marneffei [18]): >100 µg/mL; Activity (Aspergillus fumigatus [19]): >100 µg/mL; Activity (Pseudomonas aeruginosa [22]): >100 µg/mL |
